The values that follow come from ChEMBL document CHEMBL1141222, “Antitrypanosomal, antileishmanial, and antimalarial activities of quaternary arylalkylammonium 2-amino-4-chlorophenyl phenyl sulfides, a new class of trypanothione reductase inhibitor, and of N-acyl derivatives of 2-amino-4-chlorophenyl phenyl sulfide” (J Med Chem, 2005).

pIC50, pKi: −log10 of the molar value. In brackets after ≈: the same amount, converted by molar mass.

In assay [1] the target is T1, Trypanothione reductase (Trypanosoma cruzi, UniProt P28593). As to the kind of experiment: Linear competitive inhibition of trypanothione reductase from Trypanosoma cruzi using (ZCG.dmapa)2 substrate.
The next assay has as its system Trypanosoma cruzi. As to the kind of experiment: Antitrypanosomal activity against Trypanosoma cruzi Tulahuan. The class given is functional, organism-based.
A further assay concerns Plasmodium falciparum. In words: Antimalarial activity against Plasmodium falciparum 3D7. The format is functional, organism-based. An outline of the steps: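 Asynchronous 3D7 cultures (65-75% rings) in RPMI 1640, 5% hematocrit, 0.5% parasitemia, 37 °C, 5% CO2; top final drug concentration 30. After 24 h, [3H]-hypoxanthine ([…]) added, then 48 h more. Plates freeze/thawed and harvested; uptake by scintillation counting; IC50 by curve fit.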

For the next assay, the system named is KB. As to the kind of experiment: Cytotoxicity in KB cells. The format is functional, cell-based. To be noted: Homo sapiens.
A further assay relates to Leishmania donovani. In words: Antileishmanial activity against Leishmania donovani HU3. The class given is functional, organism-based. An outline of the steps:
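Peritoneal exudate macrophages from CD1 mice (harvested 24 h after starch induction) held 24 h in RPMI1640 + 10% HIFCS, 37 °C, 5% CO2, then infected with hamster-spleen HU3 amastigotes at 5:1. After 24 h, drug exposure for 5 days (overlay replaced day 3), top 30 µg/mL, quadruplicate. Giemsa-stained slides scored microscopically; IC50 by curve fit. Pentostam positive control.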

In assay [2] the test system is Trypanosoma brucei rhodesiense. In words: Antitrypanosomal activity against Trypanosoma brucei rhodesiense STIB900. The class given is functional, organism-based. An outline of the steps: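 STIB900 bloodstream trypomastigotes in HMI-18 + 15% HIFCS, seeded at 2 × 10⁵/mL onto drug dilutions (top 30 µg/mL), 72 h at 37 °C, 5% CO2; pentamidine reference.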
For assay [3], the target named is T1, Trypanothione reductase. In words: (§1) Mixed inhibition of trypanothione reductase from Trypanosoma cruzi using TSST substrate. In short, it runs like this:
(§2)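 E. coli JM109-expressed T. cruzi TR (3 µg/mL), 25 °C, 0.02 M HEPES pH 7.25 containing 0.15 M KCl, 1 mM EDTA and 0.1 mM NADPH. TSST as variable substrate at 30-240 µM against a series of inhibitor concentrations. Absorbance read at 340 nm. Ki and Ki′ obtained from Dixon, Lineweaver-Burk and Cornish-Bowden plots fitted to a mixed inhibition model.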

The target of assay [4] is Trypanothione reductase (Trypanosoma cruzi) (UniProt P28593). Described as §1. An outline of the steps:
as §2

Assay [5] deals with T1, Trypanothione reductase. As to the kind of experiment: Linear competitive inhibition of trypanothione reductase from Trypanosoma cruzi using TSST substrate.
Assay [6] concerns the target T1, Trypanothione reductase. As to the kind of experiment: Inhibitory activity against trypanothione reductase from Trypanosoma cruzi using 0.12 mM TSST substrate. In short, it runs like this:
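Recombinant T. cruzi TR overexpressed in E. coli JM109, homogeneous by SDS-PAGE. I50 read by interpolation from velocity vs inhibitor concentration, fitted to the linear competitive equation by nonlinear regression.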

Assay [7] deals with T2, Glutathione reductase, mitochondrial (Homo sapiens, UniProt P00390).
T2 sequence (P00390 whole entry): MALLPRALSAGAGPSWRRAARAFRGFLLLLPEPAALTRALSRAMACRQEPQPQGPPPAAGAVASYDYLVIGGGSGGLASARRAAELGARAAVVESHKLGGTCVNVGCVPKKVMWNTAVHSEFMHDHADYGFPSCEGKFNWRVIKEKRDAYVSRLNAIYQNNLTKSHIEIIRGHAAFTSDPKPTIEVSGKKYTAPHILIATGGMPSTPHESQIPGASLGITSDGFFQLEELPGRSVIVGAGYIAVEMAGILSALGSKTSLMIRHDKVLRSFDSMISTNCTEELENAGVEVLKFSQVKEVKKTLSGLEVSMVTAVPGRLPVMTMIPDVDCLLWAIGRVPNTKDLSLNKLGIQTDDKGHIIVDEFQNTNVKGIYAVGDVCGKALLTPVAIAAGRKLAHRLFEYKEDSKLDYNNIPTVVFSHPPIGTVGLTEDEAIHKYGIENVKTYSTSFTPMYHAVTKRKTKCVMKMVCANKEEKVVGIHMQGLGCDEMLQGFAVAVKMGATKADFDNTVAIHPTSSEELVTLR
In words: Inhibitory activity against human glutathione reductase at 0.5 mM.

T1 sequence (P28593 whole entry): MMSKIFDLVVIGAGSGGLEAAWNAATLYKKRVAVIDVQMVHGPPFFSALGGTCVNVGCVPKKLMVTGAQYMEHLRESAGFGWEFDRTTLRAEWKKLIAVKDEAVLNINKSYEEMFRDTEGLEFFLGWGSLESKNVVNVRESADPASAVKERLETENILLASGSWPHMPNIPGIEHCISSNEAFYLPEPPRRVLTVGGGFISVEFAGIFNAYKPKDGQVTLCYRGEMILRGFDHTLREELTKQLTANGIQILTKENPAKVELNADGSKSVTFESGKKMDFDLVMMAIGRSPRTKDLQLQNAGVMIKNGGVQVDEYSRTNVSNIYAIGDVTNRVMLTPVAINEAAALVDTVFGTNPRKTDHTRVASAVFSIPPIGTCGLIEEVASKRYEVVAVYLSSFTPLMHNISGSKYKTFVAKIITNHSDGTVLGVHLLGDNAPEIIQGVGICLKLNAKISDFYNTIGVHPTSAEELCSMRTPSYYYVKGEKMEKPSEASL
Sequence of Trypanothione reductase (Trypanosoma cruzi) (P28593 whole entry, looked up): as the sequence (P28593 whole entry) above

What is called pKi is −log10 of the Ki, conventionally taken in molar units. Higher therefore signals a low Ki. Consider `C[N+](C)(CCCNc1cc(Cl)ccc1Sc1ccccc1)C(c1ccccc1)c1ccccc1`, for which the pKi at Trypanothione reductase [1] was 5.28.

The term IC50 denotes the concentration at which inhibition is half-maximal. Read a low IC50 as greater potency. As to `O=[N+]([O-])c1cc(Cl)ccc1Sc1ccccc1`, the IC50 in the assay with Trypanosoma cruzi is 11.3 µg/mL (≈ 42.5 µM); with Plasmodium falciparum, 15.6 µg/mL (≈ 58.7 µM); in the assay with KB, 43.1 µg/mL (≈ 162 µM); in the assay on Leishmania donovani, more than 30 µg/mL; in [2], 11.5 µg/mL (≈ 43.3 µM).

Compound `Nc1cc(Cl)ccc1Sc1ccccc1` showed a pKi at Trypanothione reductase [3] of 3.82. Further, the Ki' in assay [4] turned out to be 860 µM. The IC50 in the assay on Trypanosoma cruzi is 6.7 µg/mL (≈ 28.4 µM); in the assay on Plasmodium falciparum it was 11.3 µg/mL (≈ 47.9 µM); with KB, 47.9 µg/mL (≈ 203 µM); in the assay with Leishmania donovani, more than 30 µg/mL; in assay [2] it was 4.4 µg/mL (≈ 18.7 µM).

Broadly, the pIC50 is the negative decadic logarithm of the IC50, by convention in mol/L. Low readings indicate a high IC50, high ones a low IC50. As to `O=C(Cc1ccccc1)Nc1cc(Cl)ccc1Sc1ccccc1`, the pIC50 against Trypanothione reductase [3] is 4.43. Besides, at Trypanothione reductase [3], the pKi is 4.61. For the same compound, in assay [4], the Ki' was 35.9 µM. Also, the half-inhibitory concentration (IC50) was more than 30 µg/mL in the assay with Trypanosoma cruzi; 30 µg/mL (≈ 84.8 µM) with Plasmodium falciparum; more than 300 µg/mL in the assay with KB; more than 30 µg/mL in the assay with Leishmania donovani; 7.4 µg/mL (≈ 20.9 µM) in [2].

Take `CC(C)(C)c1ccc([N+](C)(C)CCCNc2cc(Cl)ccc2Sc2ccccc2)cc1`: the IC50 was less than 1.1 µg/mL in the assay with Trypanosoma cruzi; 0.6 µg/mL in the assay with Plasmodium falciparum; 2.14 µg/mL with KB; 3.9 µg/mL in the assay with Leishmania donovani; 0.01 µg/mL in assay [2]. For the same compound, the figures for the pKi at Trypanothione reductase [5] and on Trypanothione reductase [1] were 5.57 and 5.19, respectively.

At Trypanothione reductase [3], `CC(C)(C)c1ccc([N+](C)(C)CCCN)cc1` showed a pKi of 6.82. Also, the IC50 in the assay on Trypanosoma cruzi is more than 30 µg/mL; with Plasmodium falciparum it was more than 30 µg/mL; in the assay with KB it was more than 300 µg/mL; with Leishmania donovani, more than 30 µg/mL; in assay [2] it was more than 30 µg/mL. This compound gave a pIC50 against Trypanothione reductase [6] of 6.22.

The compound `CCCC(=O)Nc1cc(Cl)ccc1Sc1ccccc1` had a pIC50 against Trypanothione reductase [3] of 4.52. The same compound had a pKi on Trypanothione reductase [3] of 4.95. Moreover, the Ki' in assay [4] was 42.6 µM. Also, the IC50 was 9.4 µg/mL (≈ 30.7 µM) in the assay on Trypanosoma cruzi; 19.1 µg/mL (≈ 62.5 µM) in the assay on Plasmodium falciparum; more than 300 µg/mL with KB; more than 30 µg/mL with Leishmania donovani; 14.2 µg/mL (≈ 46.4 µM) in assay [2].

On to `O=C(Nc1cc(Cl)ccc1Sc1ccccc1)c1ccccc1`, for which, at Trypanothione reductase [3], the pIC50 is 4.30. This compound had a pKi at Trypanothione reductase [3] of 4.61. For the same compound, the Ki' in assay [4] was determined as 37.7 µM. The IC50 was 19.8 µg/mL (≈ 58.3 µM) in the assay with Trypanosoma cruzi; more than 30 µg/mL in the assay with Plasmodium falciparum; 9 µg/mL (≈ 26.5 µM) in the assay with KB; more than 30 µg/mL with Leishmania donovani; 8.7 µg/mL (≈ 25.6 µM) in [2].

Regarding `C[N+](C)(CCCNc1cc(Cl)ccc1Sc1ccccc1)c1ccc(Cl)c(Cl)c1`, the Ki result in assay [7] is recorded as “Not Active”. The same compound showed a pKi at Trypanothione reductase [1] of 5.77.

Turning to `C[N+](C)(CCCN1c2ccccc2Sc2ccc(Cl)cc21)c1ccc(Cl)c(Cl)c1`, the pKi on Trypanothione reductase [3] is 6.36; at Trypanothione reductase [5], 6.74. Besides, the Ki' in assay [4] is 3.5 µM. Also, the IC50 in the assay with Trypanosoma cruzi was less than 1.1 µg/mL; in the assay with Plasmodium falciparum, 0.47 µg/mL; with KB it was 3.5 µg/mL; in the assay with Leishmania donovani it was 4 µg/mL; in assay [2], 0.02 µg/mL.

In the case of `C[N+](C)(CCCNc1cc(Cl)ccc1Sc1ccccc1)c1ccccc1`, the pKi on Trypanothione reductase [1] was 4.85.

For `O=C(Nc1cc(Cl)ccc1Sc1ccccc1)c1ccc([N+](=O)[O-])cc1`, the negative logarithm of the IC50 (pIC50) at Trypanothione reductase [3] is 4.35. At Trypanothione reductase [3], this compound showed a pKi of 4.37. In assay [4], this compound gave a Ki' of 12.9 µM. The half-maximal inhibitory concentration (IC50) in the assay with Trypanosoma cruzi is more than 30 µg/mL; in the assay with Plasmodium falciparum it was more than 30 µg/mL; in the assay with KB, 223 µg/mL (≈ 579 µM); in the assay with Leishmania donovani it was more than 30 µg/mL; in assay [2] it was more than 30 µg/mL.

In the case of `CC(C)(C)c1ccc([N+](C)(C)CCCN2c3ccccc3Sc3ccc(Cl)cc32)cc1`, the half-inhibitory concentration (IC50) with Trypanosoma cruzi was less than 1.1 µg/mL; in the assay with Plasmodium falciparum, 0.13 µg/mL; in the assay on KB it was 2.88 µg/mL; with Leishmania donovani, 3.8 µg/mL; in assay [2], 0.02 µg/mL. In addition, the figures for the negative logarithm of the Ki (pKi) at Trypanothione reductase [5] and at Trypanothione reductase [1] were 6.24 and 4.18, respectively.

Take `C[N+](C)(CCCNc1cc(Cl)ccc1Sc1ccccc1)c1ccc(OCc2ccccc2)cc1`: at Trypanothione reductase [1], the pKi is 5.18.

In turn, `CCC(=O)Nc1cc(Cl)ccc1Sc1ccccc1` had a pIC50 at Trypanothione reductase [3] of 4.50. In addition, the pKi at Trypanothione reductase [3] is 4.70. Also, the Ki' in assay [4] is 29.3 µM. Further, the IC50 in the assay with Trypanosoma cruzi is 18.3 µg/mL (≈ 62.7 µM); in the assay on Plasmodium falciparum it was more than 30 µg/mL; with KB, 93.1 µg/mL (≈ 319 µM); in the assay on Leishmania donovani, more than 30 µg/mL; in assay [2], 11.3 µg/mL (≈ 38.7 µM).
